Assay outcomes (PubChem)
TAAR1 antag: human TAAR1 antagonists, primary screen, Fluo-8 calcium fluorescence, CHO RD-HGA16 cells; Trace amine-associated receptor 1 (Homo sapiens), Q96RJ0; antagonist; inhibition, % at 3 µM; actives 1.5% (n = 360,000);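 active = inhibition above a per-plate cutoff, the mean inhibition of test compounds on that plate plus 3 SD, cut at about 49% in these data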;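 note: 0% = DMSO plus EC80 beta-PEA response and 100% = DMSO alone without agonist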
Target sequence (Q96RJ0 whole entry, looked up): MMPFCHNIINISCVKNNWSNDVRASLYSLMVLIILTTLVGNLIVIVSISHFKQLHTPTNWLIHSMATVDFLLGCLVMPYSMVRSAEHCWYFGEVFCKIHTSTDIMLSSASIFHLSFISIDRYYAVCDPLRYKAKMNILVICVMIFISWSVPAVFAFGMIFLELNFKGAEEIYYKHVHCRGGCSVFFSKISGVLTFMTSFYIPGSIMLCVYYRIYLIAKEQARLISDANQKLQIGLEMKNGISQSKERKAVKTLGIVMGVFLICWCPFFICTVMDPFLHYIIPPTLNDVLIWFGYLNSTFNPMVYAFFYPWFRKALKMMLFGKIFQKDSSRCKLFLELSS
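Test system: RD-HGA16 CHO cells with stable hTAAR1 and Gα16 / Probe or stimulus: EC80 β-phenethylamine stimulus / Times: seeding 17-24 h prior, 75-min 37 °C, 30-min RT dye loading / Detection: Fluo-8 calcium-sensitive fluorescence / Read-out basis: % inhibition scaled between DMSO and EC80 PEA controls / Repeats: singlicate, one well per test compound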
rCAG binder: binders of r(CAG) RNA repeats, primary screen, biochemical, fluorescence. inhibition, % at 3 µM. r(CAG) RNA repeat, TO-PRO-1 dye displacement fluorescence. AID 651821, 2012. actives 1.3% (n = 370,000);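 active = inhibition above the plate cutoff, the mean of all test compounds on that plate plus 3 SD, cut at about 35% in these data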;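 note: 0% = DMSO alone and 100% = 100 µM mitoxantrone as full dye displacement; higher means more dye released from RNA so lower well fluorescence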
core dimer inh: inhibitors of HCV core protein dimerization, primary screen, biochemical, TR-FRET, high-throughput. TR-FRET GST/Flag-core106 dimerization, 1536-well. inhibition, % at 5 µM. actives 0.33% (n = 300,000);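 active = inhibition above the mean of all tested compounds plus 3 SD, set per screening campaign, cut at about 45% in these data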
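Material: GST/Flag-tagged HCV core106 proteins. Incubation: 4 h, 22.5 °C incubation. Read-out basis: inhibition (%) from 671 over 617 nm ratio. Measured by: TR-FRET, excitation 340 nm, emission 617 and 671 nm.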
TAAR1 ag: human TAAR1 agonists, primary screen, Fluo-8 calcium fluorescence, CHO RD-HGA16 cells; AID 624467, 2012; vehicle wells 0%, saturating PEA agonist 100%; Trace amine-associated receptor 1 (Homo sapiens), Q96RJ0; activation, % at 3 µM; actives 0.99% (n = 360,000);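 active = activation above the mean activation of all test compounds in the run plus 3 SD, cut at about 38% in these data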
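Assay system – CHO-derived RD-HGA16 cells with stable Gα16 and human TAAR1 · Compound dosing – one-point dosing at 3 µM (nominal) · Incubation – 17-24 h seeding, 75 min 37 °C dye, 30 min RT · Measured by – kinetic Fluo-8 calcium fluorescence · Control set – DMSO vehicle as 0%, PEA at EC100 as 100% · Repeats – single well for each compound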
HCV NS3 hel inh: inhibitors of HCV NS3 helicase, primary screen, biochemical, Cy5 molecular beacon fluorescence; NS3 helicase DNA unwinding; inhibition, % at 10.9 µM; actives 0.56% (n = 290,000); AID 1800, 2009;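 active = inhibition above the mean of all tested compounds plus 3 SD, set per campaign, cut at about 35% in these data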;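 note: 0% = DMSO wells and 100% = thioflavine S control wells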
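test system = hepatitis C virus NS3 helicase domain fragment enzyme | reagent = annealed dual-labelled DNA beacon duplex, ATP-started | times = 1 h at 25 °C | detection = Cy5 fluorescence, 0 and 60 min reads | read-out basis = percent inhibition from t60/t0 fluorescence ratio | control set = DMSO and thioflavine S | replication = one well per compound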
NS3 helicase cf: HCV NS3 helicase inhibitors, retest, confirmation, biochemical, Cy5 molecular beacon fluorescence, triplicate. actives 31% (n = 1,600). shares compounds with HCV NS3 hel inh. inhibition, % at 10.9 µM. NS3 helicase DNA unwinding;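 active = inhibition above the mean of all tested compounds plus 3 SD, cutoff set per campaign, cut at about 36% in these data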
FID counter trip: compounds displacing fluorescent DNA intercalator, artefact control for HCV NS3 helicase inhibitor project, biochemical, FID fluorescence, triplicate | shares compounds with HCV NS3 hel inh | DNA fluorescent intercalator displacement | inhibition, % at 7.9 µM | actives 4% (n = 1,600) | AID 1945, 2009; in the data active = inhibition above about 37%;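 note: 0% = vehicle and 100% = reference compound; higher means more displacement of ethidium bromide from the DNA hairpin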
* = called active by the depositor. Rows were chosen to be rich in hits. Some 3.7% of all compounds tested hit in one or more screens of this group.

For COc1ccc(-c2cc(C(=O)N3CCCC3)c3ccccc3n2)cc1 the results were TAAR1 antag 16, rCAG binder -5, core dimer inh 1, TAAR1 ag 7 and HCV NS3 hel inh -7.
COc1ccc(-c2ccc(CCC(=O)O)n2-c2ccccc2O)cc1 was read as TAAR1 antag -35, rCAG binder 14, core dimer inh -1, TAAR1 ag -1, HCV NS3 hel inh 45*, NS3 helicase cf 6 and FID counter trip -3.
For COC(=O)[C@]12C[C@H](CC(=O)NCc3ccc(OC)c(OC)c3)C(=O)N(Cc3ccco3)C1=C[C@H](C1CCCC1)O[C@@H]2C the results were rCAG binder 4.
For Cc1cc(NC(=O)Cc2cn(C)c3ccccc23)ccc1Nc1cccnc1 the results were TAAR1 antag -6, rCAG binder 6 and TAAR1 ag 0.
O=C(C[C@H]1C(=O)N(C2CCCCC2)C[C@@H]1Cc1ccccc1)Nc1ccccc1 was read as TAAR1 antag 17, rCAG binder 0, core dimer inh 7, TAAR1 ag 10, HCV NS3 hel inh 37*, NS3 helicase cf -16 and FID counter trip -28.
`Cc1noc(NS(=O)(=O)c2ccc(NC(=O)Cc3ccc([N+](=O)[O-])cc3)cc2)c1C` gave TAAR1 antag 6, rCAG binder 24, core dimer inh 35, TAAR1 ag 1, HCV NS3 hel inh 42*, NS3 helicase cf 29 and FID counter trip -14.
Screening Cc1cc(S(=O)(=O)N2CCCCC2)c(C)s1 returned TAAR1 antag -25, rCAG binder -1, core dimer inh -9, TAAR1 ag 15, HCV NS3 hel inh 67*, NS3 helicase cf -10 and FID counter trip -5.
`CC1CC1c1ccc(/C=C(\C#N)C(=O)Nc2ccccc2Cl)o1` (configuration not stated) gave TAAR1 antag 2, rCAG binder 6, core dimer inh 4, TAAR1 ag 2 and HCV NS3 hel inh 2.
Screening CCN(CC)c1ccc(N=Cc2ccc([N+](=O)[O-])o2)cc1 returned TAAR1 antag -13, rCAG binder 20, core dimer inh 21, TAAR1 ag 1, HCV NS3 hel inh 57*, NS3 helicase cf 6 and FID counter trip 17.
`COc1cccc(C(=O)CC(=O)C(=O)Nc2ccc(C)cc2Cl)c1` gave TAAR1 antag -4, rCAG binder 9, core dimer inh 5, TAAR1 ag 10, HCV NS3 hel inh 63*, NS3 helicase cf 21 and FID counter trip 1.
Screening COCCCn1c(=O)/c(=C\c2ccccc2OC(C)C)s/c1=C(/C#N)C(=O)Nc1ccc(C(=O)O)cc1 returned TAAR1 antag 48, rCAG binder 23, core dimer inh 24, TAAR1 ag 5, HCV NS3 hel inh 50*, NS3 helicase cf 58* and FID counter trip -31.
`CC(=O)N1CCN(c2ccc(N3CCN(Cc4ccccc4)[C@@H](C)C3)c(C)c2)[C@H](C)C1` gave TAAR1 antag -12, rCAG binder 0 and TAAR1 ag 5.
CCN1C(=O)N[C@H]2C[C@H](C(=O)N3CCCC3)[C@H](C)[C@H](c3ccccc3)C[C@H]21 was read as TAAR1 antag -19, rCAG binder 2 and TAAR1 ag 1.
CCOC(=O)COc1ccc(/C=C2/C(=O)NN(c3ccc(F)cc3)C2=O)cc1OC was read as TAAR1 antag -34, rCAG binder 3, core dimer inh -11, TAAR1 ag 3, HCV NS3 hel inh 36*, NS3 helicase cf -4 and FID counter trip 11.
For O=C1C(=Cc2ccco2)C(=O)c2ccccc21 the results were TAAR1 antag -8, rCAG binder 30, core dimer inh -1, TAAR1 ag 2, HCV NS3 hel inh 50*, NS3 helicase cf -19 and FID counter trip 19.
`COCCCN1C(=O)[C@H](CC(=O)N2CCOCC2)[C@]2(C(=O)OC)CCCCC=C12` gave rCAG binder 0.
CC(=O)Nc1ccc(Br)c2ccccc12 was read as TAAR1 antag -3, rCAG binder 1, core dimer inh 2, TAAR1 ag 2 and HCV NS3 hel inh 3.
Screening Cc1ccc(S(=O)(=O)Nc2ccc(N3CCCCC3)cc2)cc1 returned TAAR1 antag 6, rCAG binder -1, core dimer inh 3, TAAR1 ag 3 and HCV NS3 hel inh -4.
COCCNC(=O)c1c[nH]n2c(=O)cc(C3CCN(C(=O)OC(C)(C)C)CC3)nc12 was read as TAAR1 antag -11, rCAG binder 24, core dimer inh -14, TAAR1 ag 0, HCV NS3 hel inh 41*, NS3 helicase cf -8 and FID counter trip -27.
`COc1ccc(/C=N/NC2=NS(=O)(=O)c3ccccc32)cc1OC(C)=O` gave TAAR1 antag 5, rCAG binder 4, core dimer inh -3, TAAR1 ag 2, HCV NS3 hel inh 52*, NS3 helicase cf 0 and FID counter trip -1.
Screening CCCCc1c(C)nc2c(OC)cccc2c1SCC(=O)O returned TAAR1 antag -12, rCAG binder 0, core dimer inh 8, TAAR1 ag 4, HCV NS3 hel inh 37*, NS3 helicase cf -1 and FID counter trip 0.
CN(C)c1ccc(/C=N/NC2=NS(=O)(=O)c3ccccc32)cc1 was read as TAAR1 antag 6, rCAG binder 7, core dimer inh -31, TAAR1 ag -1, HCV NS3 hel inh 40*, NS3 helicase cf -6 and FID counter trip -14.
COc1nc(OC)nc(N2CCC(C(=O)NCc3ccccc3OC)CC2)n1 was read as rCAG binder 2.
Screening CCN(CC)c1ccc2nc3c4ccccc4c(=O)cc-3oc2c1 returned TAAR1 antag 20, rCAG binder 2, TAAR1 ag 17, HCV NS3 hel inh 71*, NS3 helicase cf 101* and FID counter trip 4.
For CCCCCCSc1cc(-c2nc3cc(C)ccn3c2NCCCC)ccc1OC the results were TAAR1 antag 16, rCAG binder 1, core dimer inh -8 and TAAR1 ag 2.
Screening Nn1c(SCC(=O)Nc2ccccc2-c2ccccc2)nnc1-c1cc(-c2ccc(F)cc2)n[nH]1 returned rCAG binder 7.
`Cc1nc2c(c(=O)c3ccccc3n2C)c(=O)n1C1CCCC1` gave TAAR1 antag 11, rCAG binder 1 and TAAR1 ag 11.
For COc1ccc(N(CC(=O)NCCSC2CCCCC2)S(=O)(=O)c2ccccc2)c(OC)c1 the results were TAAR1 antag 34, rCAG binder -2, core dimer inh -4, TAAR1 ag -2 and HCV NS3 hel inh -9.
